Experimental data: ChEMBL document CHEMBL1770131, “Radiosynthesis and preliminary evaluation of 4-[18F]fluoro-N-[4-[6-(isopropylamino)pyrimidin-4-yl]-1,3-thiazol-2-yl]-N-methylbenzamide as a new positron emission tomography ligand for metabotropic glutamate receptor subtype 1” (Bioorg Med Chem Lett, 2011)
Active and inactive are the calls of the source. The calls are words filed in the database; no cut-off is given here.

How the values were obtained:
Settings in all cases: 1 M, tested as the 18F-labelled form
[1] = biological target: Metabotropic glutamate receptor 1 (Rattus norvegicus) (UniProt P23385); test: Binding affinity to mGluR1 in rat hippocampus at 1 MBq/ml after 30 mins by autoradiography in presence of 1 uM of mGluR1 antagonist JNJ16259685; assay type: tissue-based
In short: (§1)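 Rat brain sections pre-incubated 3 × 5 min at room temperature in Tris-HCl (50 mM, pH 7.4, 1.2 mM MgCl2, 2 mM CaCl2). Then incubated 30 min at room temperature in fresh buffer with radioligand (1 MBq/mL; in saline with 5% ethanol and Tween80), with or without 1 µM unlabeled ligand, JNJ16259685 or MPEP. Washed 3 × 5 min in cold buffer, dipped in cold water, air-dried, exposed to imaging plate.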

[2] = biological target: Metabotropic glutamate receptor 1 (Rattus norvegicus) (UniProt P23385); test: Binding affinity to mGluR1 in rat thalamus at 1 MBq/ml after 30 mins by autoradiography in presence of 1 uM of mGluR1 antagonist JNJ16259685; assay type: tissue-based; in short: as §1
[3] = biological target: Metabotropic glutamate receptor 1 (Rattus norvegicus) (UniProt P23385); test: Binding affinity to mGluR1 in rat striatum at 1 MBq/ml after 30 mins by autoradiography in presence of 1 uM non-radiolabeled compound; assay type: tissue-based; in short: as §1
[4] = biological target: Metabotropic glutamate receptor 1 (Rattus norvegicus) (UniProt P23385); test: Binding affinity to mGluR1 in rat thalamus at 1 MBq/ml after 30 mins by autoradiography in presence of 1 uM of mGluR5 antagonist MPEP; assay type: tissue-based; in short: as §1
[5] = biological target: Metabotropic glutamate receptor 1 (Rattus norvegicus) (UniProt P23385); test: Binding affinity to mGluR1 in rat pons-medulla at 1 MBq/ml after 30 mins by autoradiography in presence of 1 uM of mGluR1 antagonist JNJ16259685; in short: as §1
[6] = biological target: Metabotropic glutamate receptor 1 (Rattus norvegicus) (UniProt P23385); test: Binding affinity to mGluR1 in rat cerebellum at 1 MBq/ml after 30 mins by autoradiography in presence of 1 uM of mGluR1 antagonist JNJ16259685; assay type: tissue-based; in short: as §1
[7] = biological target: Metabotropic glutamate receptor 1 (Rattus norvegicus) (UniProt P23385); test: Binding affinity to mGluR1 in rat pons-medulla at 1 MBq/ml after 30 mins by autoradiography in presence of 1 uM of mGluR5 antagonist MPEP; in short: as §1
[8] = biological target: Metabotropic glutamate receptor 1 (Rattus norvegicus) (UniProt P23385); test: Binding affinity to mGluR1 in rat cerebellum at 1 MBq/ml after 30 mins by autoradiography in presence of 1 uM of mGluR5 antagonist MPEP; assay type: tissue-based; in short: as §1
[9] = biological target: Metabotropic glutamate receptor 1 (Rattus norvegicus) (UniProt P23385); test: Binding affinity to mGluR1 in rat hippocampus at 1 MBq/ml after 30 mins by autoradiography in presence of 1 uM of mGluR5 antagonist MPEP; assay type: tissue-based; in short: as §1
[10] = biological target: Metabotropic glutamate receptor 1 (Rattus norvegicus) (UniProt P23385); test: Binding affinity to mGluR1 in rat pons-medulla at 1 MBq/ml after 30 mins by autoradiography; in short: as §1
[11] = biological target: Metabotropic glutamate receptor 1 (Rattus norvegicus) (UniProt P23385); test: Binding affinity to mGluR1 in rat cerebral cortex at 1 MBq/ml after 30 mins by autoradiography; assay type: tissue-based; in short: as §1
[12] = biological target: Metabotropic glutamate receptor 1 (Rattus norvegicus) (UniProt P23385); test: Binding affinity to mGluR1 in rat whole brain at 1 MBq/ml after 30 mins by autoradiography in presence of 1 uM of mGluR1 antagonist JNJ16259685; in short: as §1
[13] = biological target: Metabotropic glutamate receptor 1 (Rattus norvegicus) (UniProt P23385); test: Binding affinity to mGluR1 in rat striatum at 1 MBq/ml after 30 mins by autoradiography in presence of 1 uM of mGluR1 antagonist JNJ16259685; assay type: tissue-based; in short: as §1
[14] = biological target: Metabotropic glutamate receptor 1 (Rattus norvegicus) (UniProt P23385); test: Binding affinity to mGluR1 in rat cerebellum at 1 MBq/ml after 30 mins by autoradiography in presence of 1 uM non-radiolabeled compound; assay type: tissue-based; in short: as §1
[15] = biological target: Metabotropic glutamate receptor 1 (Rattus norvegicus) (UniProt P23385); test: Binding affinity to mGluR1 in rat cerebellum at 1 MBq/ml after 30 mins by autoradiography; assay type: tissue-based; in short: as §1
[16] = biological target: Metabotropic glutamate receptor 1 (Rattus norvegicus) (UniProt P23385); test: Binding affinity to mGluR1 in rat thalamus at 1 MBq/ml after 30 mins by autoradiography; assay type: tissue-based; in short: as §1
[17] = biological target: Metabotropic glutamate receptor 1 (Rattus norvegicus) (UniProt P23385); test: Binding affinity to mGluR1 in rat hippocampus at 1 MBq/ml after 30 mins by autoradiography in presence of 1 uM non-radiolabeled compound; assay type: tissue-based; in short: as §1
[18] = biological target: Metabotropic glutamate receptor 1 (Rattus norvegicus) (UniProt P23385); test: Binding affinity to mGluR1 in rat cerebral cortex at 1 MBq/ml after 30 mins by autoradiography in presence of 1 uM non-radiolabeled compound; assay type: tissue-based; in short: as §1
[19] = biological target: Metabotropic glutamate receptor 1 (Rattus norvegicus) (UniProt P23385); test: Binding affinity to mGluR1 in rat striatum at 1 MBq/ml after 30 mins by autoradiography; assay type: tissue-based; in short: as §1
[20] = biological target: Metabotropic glutamate receptor 1 (Rattus norvegicus) (UniProt P23385); test: Binding affinity to mGluR1 in rat pons-medulla at 1 MBq/ml after 30 mins by autoradiography in presence of 1 uM non-radiolabeled compound; in short: as §1
[21] = biological target: Metabotropic glutamate receptor 1 (Rattus norvegicus) (UniProt P23385); test: Binding affinity to mGluR1 in rat whole brain at 1 MBq/ml after 30 mins by autoradiography in presence of 1 uM non-radiolabeled compound; in short: as §1
[22] = biological target: Metabotropic glutamate receptor 1 (Rattus norvegicus) (UniProt P23385); test: Binding affinity to mGluR1 in rat thalamus at 1 MBq/ml after 30 mins by autoradiography in presence of 1 uM non-radiolabeled compound; assay type: tissue-based; in short: as §1
[23] = biological target: Metabotropic glutamate receptor 1 (Rattus norvegicus) (UniProt P23385); test: Binding affinity to mGluR1 in rat striatum at 1 MBq/ml after 30 mins by autoradiography in presence of 1 uM of mGluR5 antagonist MPEP; assay type: tissue-based; in short: as §1
[24] = biological target: Metabotropic glutamate receptor 1 (Rattus norvegicus) (UniProt P23385); test: Binding affinity to mGluR1 in rat cerebral cortex at 1 MBq/ml after 30 mins by autoradiography in presence of 1 uM of mGluR1 antagonist JNJ16259685; assay type: tissue-based; in short: as §1
[25] = biological target: Metabotropic glutamate receptor 1 (Rattus norvegicus) (UniProt P23385); test: Binding affinity to mGluR1 in rat hippocampus at 1 MBq/ml after 30 mins by autoradiography; assay type: tissue-based; in short: as §1
[26] = biological target: Metabotropic glutamate receptor 1 (Rattus norvegicus) (UniProt P23385); test: Binding affinity to mGluR1 in rat cerebral cortex at 1 MBq/ml after 30 mins by autoradiography in presence of 1 uM of mGluR5 antagonist MPEP; assay type: tissue-based; in short: as §1

Metabotropic glutamate receptor 1 (Rattus norvegicus), sequence (P23385 19-1199 limits assumed): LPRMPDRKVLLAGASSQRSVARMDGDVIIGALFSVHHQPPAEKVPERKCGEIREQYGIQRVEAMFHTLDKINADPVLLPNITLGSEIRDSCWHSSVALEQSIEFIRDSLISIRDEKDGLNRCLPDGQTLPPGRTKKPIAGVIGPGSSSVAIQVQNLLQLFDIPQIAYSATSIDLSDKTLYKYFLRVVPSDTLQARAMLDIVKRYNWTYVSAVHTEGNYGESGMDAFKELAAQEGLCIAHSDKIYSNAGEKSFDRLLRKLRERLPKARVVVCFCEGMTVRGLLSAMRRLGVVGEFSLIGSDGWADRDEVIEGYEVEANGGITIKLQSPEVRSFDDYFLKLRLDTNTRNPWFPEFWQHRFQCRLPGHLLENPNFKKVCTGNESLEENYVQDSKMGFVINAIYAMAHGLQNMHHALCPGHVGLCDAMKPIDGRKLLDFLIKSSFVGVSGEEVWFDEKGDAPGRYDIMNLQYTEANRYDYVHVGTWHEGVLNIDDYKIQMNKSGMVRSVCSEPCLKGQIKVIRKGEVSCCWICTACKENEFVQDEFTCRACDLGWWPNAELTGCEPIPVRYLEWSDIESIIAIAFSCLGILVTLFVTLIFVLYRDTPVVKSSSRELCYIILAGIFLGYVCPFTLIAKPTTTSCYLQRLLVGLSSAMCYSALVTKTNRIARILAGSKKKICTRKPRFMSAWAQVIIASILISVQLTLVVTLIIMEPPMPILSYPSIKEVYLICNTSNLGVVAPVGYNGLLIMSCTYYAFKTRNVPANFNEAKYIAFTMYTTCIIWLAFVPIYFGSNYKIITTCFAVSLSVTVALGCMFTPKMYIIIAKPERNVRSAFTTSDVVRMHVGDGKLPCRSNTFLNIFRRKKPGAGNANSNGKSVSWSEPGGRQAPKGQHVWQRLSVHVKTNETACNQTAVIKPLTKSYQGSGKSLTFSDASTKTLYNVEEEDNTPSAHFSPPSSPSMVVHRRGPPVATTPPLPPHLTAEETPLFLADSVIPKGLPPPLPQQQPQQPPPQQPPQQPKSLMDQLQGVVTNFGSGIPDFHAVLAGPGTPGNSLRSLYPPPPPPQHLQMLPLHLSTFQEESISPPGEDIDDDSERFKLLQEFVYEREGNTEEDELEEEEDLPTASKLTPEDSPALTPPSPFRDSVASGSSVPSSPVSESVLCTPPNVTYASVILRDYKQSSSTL

## CC(C)Nc1cc(-c2csc(N(C)C(=O)c3ccc(F)cc3)n2)ncn1
[1]
  Activity: inactive
[2]
  Activity: inactive
[3]
  Activity: inactive
[4]
  Activity: 618 PSL/mm2
[5]
  Activity: inactive
[6]
  Activity: inactive
[7]
  Activity: 181 PSL/mm2
[8]
  Activity: 683 PSL/mm2
[9]
  Activity: 602 PSL/mm2
[10]
  Activity: 222 PSL/mm2
[11]
  Activity: 375 PSL/mm2
[12]
  Activity: 6.7 PSL/mm2
[13]
  Activity: inactive
[14]
  Activity: inactive
[15]
  Activity: 719 PSL/mm2
[16]
  Activity: 739 PSL/mm2
[17]
  Activity: inactive
[18]
  Activity: inactive
[19]
  Activity: 568 PSL/mm2
[20]
  Activity: inactive
[21]
  Activity: 6.9 PSL/mm2
[22]
  Activity: inactive
[23]
  Activity: 497 PSL/mm2
[24]
  Activity: inactive
[25]
  Activity: 680 PSL/mm2
[26]
  Activity: 316 PSL/mm2
